We go through 55 compounds from PubChem BioAssay AID2465 (Broad Institute, 2010).

Among all 24,000 compounds or so, fewer than 10 were called active. No stated cut-off is given here; in the data, active means caspase activation above about 5.9%; inconclusive means no clear call, values can overlap the other calls; inactive means below about 2.2%. A selection follows.

The nature of this experiment: A1 inhibitors via caspase activation, primary screen, cell-based, luminescence, HTS, two replicates (AID 2465). To be noted: MEF A1-2A-BIM cells, caspase-Glo luminescence, 3 h; active compounds read high; percent of clofoctol response, DMSO zero; concentration not given here. The essentials:
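Evaluation: Caspase-3/7 activity from luminescence increase | Assay system: A1-2A-BIM mouse embryonic fibroblasts | Quantity: 2500 MEF cells/well | Medium: RPMI-1640 plus 10% FBS | Detection: Caspase-Glo 3/7 luminescence, 1 h at room temperature | Dosing: 50 nL compound per well, pinned | Timing: Cells settled overnight, compound exposure 3 h at 37 °C, 5% CO2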
With `C[C@H]1CCCCO[C@H](CN(C)C(=O)Nc2ccccc2)[C@@H](C)CN([C@@H](C)CO)C(=O)c2cc(NC(=O)c3ccncc3)ccc2O1`, the caspase activation is 0.525% (inactive). The value for `Cc1ccc(S(=O)(=O)Nc2ccc3c(c2)C(=O)N([C@@H](C)CO)C[C@H](C)[C@@H](CN(C)C(=O)Cc2ccccc2)OCCCC[C@H](C)O3)cc1` was -0.949% (inactive); that for `C[C@@H]1CN([C@H](C)CO)C(=O)c2cccc(NC(=O)Nc3ccccc3)c2O[C@H]1CN(C)S(C)(=O)=O` was -0.29% (inactive); that for `Cc1ccccc1CN(C)C[C@H]1OCc2cn(nn2)CCCC(=O)N([C@@H](C)CO)C[C@H]1C` was -0.00464% (inactive).

On to `C[C@H](CO)N1C[C@H](C)[C@@H](CN(C)S(=O)(=O)c2cccs2)OCCCC[C@H](C)Oc2ccc(NS(=O)(=O)c3ccccc3)cc2C1=O`, for which the caspase activation is 0.384% (inactive).

Consider `C[C@@H]1CCCCO[C@H](CN(C)Cc2ccccc2)[C@H](C)CN([C@@H](C)CO)C(=O)c2cc(NC(=O)Nc3cccc4ccccc34)ccc2O1`, for which the caspase activation is -0.203% (inactive). Then `O=C(CCCCCC(=O)Nc1ccccc1O)N/N=C/c1ccc(Br)o1`, with 0.454% (inactive); and `C[C@H](CO)N1C[C@H](C)[C@H](CN(C)Cc2ccc(C(=O)O)cc2)OCc2cn(nn2)CCCC1=O`, with 0.235% (inactive); and `C[C@@H]1CN([C@@H](C)CO)C(=O)c2cc(NC(=O)Nc3ccccc3)ccc2O[C@@H]1CN(C)Cc1ccccc1`, with -0.201% (inactive). With `CC(C)NC(=O)N(C)C[C@H]1OCCCC[C@H](C)Oc2ccc(NS(=O)(=O)c3cccs3)cc2C(=O)N([C@H](C)CO)C[C@@H]1C`, the caspase activation is 1.03% (inactive). The value for `COc1ccc(NC(=O)N(C)C[C@@H]2Oc3ccc(NS(=O)(=O)c4ccc(OC)cc4)cc3CC(=O)N([C@H](C)CO)C[C@H]2C)cc1` was 0.4% (inactive); that for `COc1ccc(S(=O)(=O)Nc2cccc3c2O[C@@H](CN(C)C(=O)Nc2cccc4ccccc24)[C@H](C)CN([C@@H](C)CO)C3=O)cc1` was -1.43% (inactive); that for `C[C@H](O)[C@H](O)[C@@H](O)[C@@H](O)/C=N/NC(=O)CCCCCC(=O)Nc1ccccc1O` was 0.323% (inactive). Then `C[C@@H]1CN([C@@H](C)CO)C(=O)c2cc(NC(=O)Cc3ccccc3)ccc2O[C@@H](C)CCCCO[C@H]1CN(C)C(=O)Cc1ccccc1`, with 1.05% (inactive).

Regarding `Cc1noc(C)c1S(=O)(=O)N(C)C[C@@H]1OCCCC[C@H](C)Oc2ccc(NC(=O)Nc3ccc4c(c3)OCO4)cc2C(=O)N([C@H](C)CO)C[C@@H]1C`, the caspase activation was -0.0337% (inactive). Then `O=C(CCCCCCC(=O)Nc1ccccc1O)N/N=C/c1ccc(Oc2ccccc2)cc1`, with 0.474% (inactive).

In the case of `O=C(NO)c1ccc(C(=O)N/N=C/c2ccc(Br)cc2)cc1`, the caspase activation is -0.637% (inactive). The value for `CC(C)NC(=O)Nc1ccc2c(c1)C(=O)N([C@@H](C)CO)C[C@H](C)[C@H](CN(C)C(=O)NC1CCCCC1)OCCCC[C@@H](C)O2` was 0.925% (inactive); that for `C[C@@H]1CN([C@H](C)CO)C(=O)c2cc(NC(=O)c3ccncc3)ccc2O[C@@H](C)CCCCO[C@@H]1CN(C)CC1CC1` was -1.05% (inactive); that for `C[C@H]1CCCCO[C@H](CN(C)CC2CC2)[C@@H](C)CN([C@@H](C)CO)C(=O)c2cc(NC(=O)CCC(F)(F)F)ccc2O1` was -0.204% (inactive). Then `C[C@@H]1CCCCO[C@@H](CN(C)S(=O)(=O)c2cccs2)[C@@H](C)CN([C@@H](C)CO)C(=O)c2cc(NS(=O)(=O)c3ccc(F)cc3)ccc2O1`, with 0.628% (inactive); and `C[C@@H]1CCCCO[C@H](CN(C)Cc2ccc(C(F)(F)F)cc2)[C@@H](C)CN([C@@H](C)CO)C(=O)c2cc(NC(=O)c3ccncc3)ccc2O1`, with -0.085% (inactive). Consider `C[C@@H]1CCCCO[C@@H](CN(C)S(=O)(=O)c2ccc(F)cc2)[C@@H](C)CN([C@@H](C)CO)C(=O)c2cc(NC(=O)Nc3ccc4c(c3)OCO4)ccc2O1`, for which the caspase activation is -0.312% (inactive). The value for `C[C@H]1CN([C@@H](C)CO)C(=O)Cc2cc(NC(=O)Cn3cnnn3)ccc2O[C@H]1CN(C)CC1CC1` was -0.754% (inactive); that for `Cc1ccc(S(=O)(=O)N(C)C[C@H]2OCCCC[C@H](C)Oc3ccc(N(C)C)cc3C(=O)N([C@H](C)CO)C[C@@H]2C)cc1` was 0.228% (inactive). For `C[C@@H]1CN([C@H](C)CO)C(=O)c2cc(NS(=O)(=O)c3ccccc3)ccc2O[C@H]1CN(C)S(=O)(=O)c1cccs1`, the caspase activation was -0.323% (inactive). Take `COc1ccc(S(=O)(=O)Nc2ccc3c(c2)C(=O)N([C@H](C)CO)C[C@@H](C)[C@@H](CN(C)CC2CCCCC2)O3)cc1`: the caspase activation was -0.24% (inactive).

For `CC(C)NC(=O)N(C)C[C@@H]1Oc2ccc(NC(=O)Cn3cnnn3)cc2CC(=O)N([C@H](C)CO)C[C@H]1C`, the caspase activation is 1.87% (inactive). The value for `COc1cc(OC)c(/C=N/NC(=O)CCCCCCC(=O)Nc2ccccc2O)c(OC)c1` was -0.41% (inactive); that for `C[C@@H]1CCCCO[C@@H](CN(C)Cc2ccncc2)[C@@H](C)CN([C@H](C)CO)C(=O)c2cc(NS(=O)(=O)c3cccs3)ccc2O1` was -0.367% (inactive). The value for `C[C@@H]1CN([C@H](C)CO)C(=O)Cc2cc(NC(=O)Nc3ccc4c(c3)OCO4)ccc2O[C@H]1CN(C)Cc1ccc(C(F)(F)F)cc1` was 1.47% (inactive); that for `COc1ccc(S(=O)(=O)N(C)C[C@@H]2OCCCC[C@H](C)Oc3ccc(NC(=O)Nc4ccccc4)cc3C(=O)N([C@@H](C)CO)C[C@H]2C)cc1` was 0.213% (inactive). The value for `C[C@@H]1CN([C@@H](C)CO)C(=O)CCCn2nncc2CO[C@H]1CN(C)C(=O)CCCN(C)C` was -0.0755% (inactive); that for `COc1ccc(NC(=O)Nc2ccc3c(c2)C(=O)N([C@@H](C)CO)C[C@@H](C)[C@@H](CN(C)S(=O)(=O)c2ccc(C)cc2)OCCCC[C@H](C)O3)cc1` was -0.213% (inactive); that for `COc1ccc(S(=O)(=O)Nc2ccc3c(c2)CC(=O)N([C@@H](C)CO)C[C@H](C)[C@@H](CN(C)Cc2ccc(C(=O)O)cc2)O3)cc1` was 1% (inactive). Take `C[C@H](CO)N1C[C@H](C)[C@@H](CN(C)Cc2ccc(-c3ccccc3)cc2)Oc2ccc(NC(=O)CCCN(C)C)cc2CC1=O`: the caspase activation is 0.389% (inactive). With `C[C@@H]1CCCCO[C@@H](CN(C)C(=O)C2CCCCC2)[C@H](C)CN([C@H](C)CO)C(=O)c2cc(NC(=O)CCC(F)(F)F)ccc2O1`, the caspase activation was -0.546% (inactive). The value for `COc1ccc(S(=O)(=O)N(C)C[C@@H]2Oc3ccc(NC(=O)C4CC4)cc3CC(=O)N([C@@H](C)CO)C[C@H]2C)cc1` was -0.0568% (inactive); that for `C[C@@H]1CN([C@H](C)CO)C(=O)c2cc(NC(=O)NC3CCCCC3)ccc2O[C@@H](C)CCCCO[C@H]1CN(C)C(=O)Nc1ccccc1` was -0.462% (inactive). Then `C[C@H](CO)N1C[C@H](C)[C@@H](CN(C)Cc2ccc(C(=O)O)cc2)OCCCC[C@H](C)Oc2ccc(NC(=O)c3ccccc3)cc2C1=O`, with -0.0294% (inactive); and `Cc1noc(C)c1NC(=O)Nc1ccc2c(c1)CC(=O)N([C@@H](C)CO)C[C@@H](C)[C@H](CN(C)C(=O)NC1CCCCC1)O2`, with -0.291% (inactive).

Consider `Cc1ccc(S(=O)(=O)Nc2ccc3c(c2)C(=O)N([C@@H](C)CO)C[C@@H](C)[C@@H](CN(C)Cc2ccc(C(F)(F)F)cc2)OCCCC[C@@H](C)O3)cc1`, for which the caspase activation is 0.898% (inactive). Turning to `CNC[C@H]1OCCCC[C@H](C)Oc2ccc(NS(=O)(=O)c3ccc(Cl)cc3)cc2C(=O)N([C@@H](C)CO)C[C@@H]1C`, the caspase activation was -0.41% (inactive).

For `COc1ccc(NC(=O)N(C)C[C@@H]2Oc3ccc(NC(=O)CCN4CCOCC4)cc3C(=O)N([C@@H](C)CO)C[C@H]2C)cc1`, the caspase activation is 0.238% (inactive). The value for `C[C@@H]1CCCCO[C@H](CN(C)Cc2ccccc2)[C@H](C)CN([C@H](C)CO)C(=O)c2cc(NS(=O)(=O)c3ccc(Cl)cc3)ccc2O1` was -0.0813% (inactive); that for `C[C@H](CO)N1C[C@H](C)[C@H](CN(C)S(=O)(=O)c2ccccc2)Oc2c(NC(=O)CCCCCC(=O)Nc3ccccc3N)cccc2C1=O` was -0.28% (inactive). Then `C[C@H](CO)N1C[C@H](C)[C@H](CN(C)S(C)(=O)=O)Oc2ccc(NC(=O)c3ccncc3)cc2CC1=O`, with -0.8% (inactive). With `C[C@H]1CN([C@@H](C)CO)C(=O)CCCn2cc(nn2)CO[C@H]1CN(C)C(=O)Nc1cccc(C(F)(F)F)c1`, the caspase activation is -0.271% (inactive). Then `COc1ccc(NC(=O)Nc2ccc3c(c2)C(=O)N([C@@H](C)CO)C[C@H](C)[C@@H](CN(C)C(=O)Nc2cccc4ccccc24)OCCCC[C@@H](C)O3)cc1`, with 0.279% (inactive); and `C[C@H](CO)N1C[C@H](C)[C@@H](CN(C)S(=O)(=O)c2ccccc2)Oc2ccc(NC(=O)Nc3ccc(F)cc3)cc2CC1=O`, with -0.112% (inactive); and `C[C@@H]1CN([C@H](C)CO)C(=O)c2cc(NC(=O)C3CCCCC3)ccc2O[C@H]1CN(C)C(=O)Nc1ccccc1`, with -0.382% (inactive).

On to `C[C@H]1CN([C@@H](C)CO)C(=O)CCCn2cc(nn2)CO[C@@H]1CN(C)C(=O)Nc1ccccc1`, for which the caspase activation is 0.231% (inactive). The value for `COc1ccc(NC(=O)N(C)C[C@@H]2Oc3ccc(NS(=O)(=O)c4ccc(Cl)cc4)cc3C(=O)N([C@H](C)CO)C[C@@H]2C)cc1` was 0.258% (inactive).

On to `C[C@@H]1CN([C@@H](C)CO)C(=O)CCCn2cc(nn2)CO[C@@H]1CN(C)Cc1ccccc1C(=O)O`, for which the caspase activation is 0.264% (inactive). The value for `O=C(CCCCC(=O)N/N=C/c1ccc[nH]1)NO` was -0.0327% (inactive).
